This is an account of results in ChEMBL document CHEMBL5252546, “Salutaxel, a Conjugate of Docetaxel and a Muramyl Dipeptide (MDP) Analogue, Acts as Multifunctional Prodrug That Inhibits Tumor Growth and Metastasis” (J Med Chem, 2018).

The subject of data set [1] is 4T1. In words: Antitumor activity against mouse 4T1 cells implanted in BALB/c mouse assessed as decrease in serum TIMP-1 level at 5.7 mg/kg,iv administrated once per week for 4 weeks by ELISA. The data set is classed as functional, organism-based. (An ELISA detects its analyte on a solid surface through an enzyme-linked reagent.)
Data set [2] has as its system 4T1. In words: Antitumor activity against mouse 4T1 cells implanted in BALB/c mouse assessed as decrease in lung metastasis at 5.7 mg/kg,iv administrated once per week for 4 weeks in presence of MDA-205 by H and E staining based assay. It counts as functional, organism-based. In a few lines:
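BALB/c mice bearing orthotopic mammary fat pad 4T1 tumors, dosed iv weekly for 4 weeks with saline vehicle as control. Lung sections stained with hematoxylin and eosin and examined by light microscopy at 40× for metastasis, inflammatory infiltration and alveolar wall thickening.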

Data set [3] in a line: Drug concentration in plasma of rat at 2.28 mg/kg,iv measured upto 24 hrs. The data set is classed as ADME, organism-based. The following applies: in vivo. In outline:
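Taxane given as a single intravenous dose: 2.28 mg/kg to rats by injection and 1.14 mg/kg to Beagle dogs by infusion. Plasma concentrations were then measured.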

The subject of data set [4] is 4T1. In words: Antitumor activity against mouse 4T1 cells implanted in BALB/c mouse assessed as decrease in lung MMP2 expression level at 5.7 mg/kg,iv administrated once per week for 4 weeks in presence of compound 5b by western blot assay. The data set is classed as functional, organism-based. In outline:
(§1)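 4T1 cells injected into mammary fat pads of BALB/c mice. Saline vehicle or test article given iv once weekly for 4 weeks. Spleen, lung and tumor lysates immunoblotted for MMP2/MMP9 with β-actin as loading control. Bands averaged over five mice per group, representative of two independent experiments.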

The subject of data set [5] is 4T1. In words: Antitumor activity against mouse 4T1 cells implanted in BALB/c mouse assessed as decrease in tumor MMP2 expression level at 5.7 mg/kg,iv administrated once per week for 4 weeks by western blot assay. The data set is classed as functional, organism-based. In outline:
as §1
Background: A western blot detects proteins with antibodies after separation by electrophoresis.

The next data set relates to MDA-MB-468. Kind of data set: Antiproliferative activity against human MDA-MB-468 cells assessed inhibition of cell growth incubated for 72 hrs by SRB assay. It counts as functional, cell-based. The following applies: MDA-MB-468, 72 h. (In SRB staining, fixed cells bind dye roughly in proportion to their protein.)
In data set [6] the test system is 4T1. In words: Antitumor activity against mouse 4T1 cells implanted in BALB/c mouse assessed as decrease in spleen MDSC cells at 20 mg/kg,iv measured after 28 days (reference value: 38%). The following applies: time 28 day. The data set is classed as functional. Also noted: scale not given: the % may be the effect or the level left.
A short description of data set [7]: Drug metabolism in rat feces assessed as metabolite MDA-205 formation at 4 mg/kg,iv measured after 24 hrs. It counts as ADME, organism-based. The settings on record: in vivo.
The nature of data set [8]: Half life in rat at 4 mg/kg,iv measured upto 24 hrs. The data set is classed as ADME, organism-based. The settings on record: in vivo.
Data set [9] is described as follows: Half life in female Beagle dog at 2 mg/kg,iv measured upto 24 hrs. The data set is classed as ADME, organism-based, Canis lupus familiaris. The settings on record: in vivo.
The nature of data set [10]: Half life in female Beagle dog at 1 mg/kg,iv measured upto 24 hrs. It counts as ADME, organism-based, Canis lupus familiaris. The following applies: in vivo.
Data set [11] in a line: Drug concentration in rat plasma at 4 mg/kg,iv measured after 24 hrs. The settings on record: in vivo. The data set is classed as ADME, organism-based. In a few lines:
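Rats received 4 mg/kg iv. Parent drug and released docetaxel were assayed in tissues and plasma from the first sampling at 0.25 h to 24 h. The lower limit of quantitation was 200 ng/g.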

Data set [12] is described as follows: Stability in dog plasma assessed as compound remaining at 40 uM incubated for 6 hrs. The data set is classed as ADME, cell-free, Canis lupus familiaris.
The nature of data set [13]: AUC (0-t) in male Beagle dog at 1 mg/kg,iv measured upto 24 hrs. The data set is classed as ADME, organism-based, Canis lupus familiaris. Also noted: dose 1 mg/kg, time < 24 hrs, route iv. The following applies: in vivo. In a few lines:
(§2)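 Single iv dose: rats 2, 4 or 8 mg/kg by intravenous injection; Beagle dogs 1, 2 or 4 mg/kg by intravenous infusion. Plasma concentration–time data were analysed by sex and pooled. Reported parameters: Cmax, Tmax, AUC0−t, AUC0−∞, MRT0−∞, t1/2, CL, Vss, given as mean ± SD.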

The nature of data set [14]: Acute toxicity in Sprague-Dawley rat assessed as maximum tolerated dose at iv administration. It counts as organism-based. The following applies: in vivo. In outline:
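Acute toxicity after a single intravenous administration. […] In dogs, an approximate lethal dose range was determined.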

The target in the next data set is Cytochrome P450 2C19 (Homo sapiens, UniProt P33261). In words: Inhibition of CYP2C19 in human liver microsomes using probe substrate at 0.1 to 100 uM in presence of NADPH. The settings on record: dose 0.1-100 µM. It counts as ADME, Microsome.
Chain of Cytochrome P450 2C19 (P33261 whole entry): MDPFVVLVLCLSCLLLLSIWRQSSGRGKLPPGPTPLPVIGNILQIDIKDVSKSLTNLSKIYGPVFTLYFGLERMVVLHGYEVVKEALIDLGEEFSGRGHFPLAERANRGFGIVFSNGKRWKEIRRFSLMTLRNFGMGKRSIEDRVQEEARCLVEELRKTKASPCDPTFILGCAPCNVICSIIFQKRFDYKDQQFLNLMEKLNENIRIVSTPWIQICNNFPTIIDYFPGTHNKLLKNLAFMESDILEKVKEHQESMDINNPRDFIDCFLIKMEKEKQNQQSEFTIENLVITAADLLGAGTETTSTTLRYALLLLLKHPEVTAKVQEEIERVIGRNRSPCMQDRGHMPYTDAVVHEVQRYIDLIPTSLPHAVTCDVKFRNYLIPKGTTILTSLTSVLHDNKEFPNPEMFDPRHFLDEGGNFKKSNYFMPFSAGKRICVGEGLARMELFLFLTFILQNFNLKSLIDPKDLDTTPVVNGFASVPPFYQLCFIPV
A short description of data set [15]: Clearance in rat at 4 mg/kg,iv measured upto 24 hrs. The data set is classed as ADME, organism-based. The following applies: in vivo. In a few lines: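 Rats were given a single iv injection at 2, 4 or 8 mg/kg. Plasma parent drug and released docetaxel were followed over time. Cmax, Tmax, AUC, MRT, t1/2, CL and Vss were reported for males, females and all animals combined.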

Data set [16] is described as follows: Half life in mouse plasma implanted with mouse 4T1 cells at 10 mg/kg,iv measured upto 72 hrs. The data set is classed as ADME, organism-based.
Data set [17] is described as follows: Stability in rat plasma assessed as compound remaining at 1 uM incubated for 6 hrs. It counts as ADME, cell-free.
In another data set the test system is MCF7. Kind of data set: Antiproliferative activity against human MCF7 cells assessed inhibition of cell growth incubated for 72 hrs by SRB assay. The data set is classed as functional, cell-based. The settings on record: MCF7, 72 h.
Data set [18] in a line: Drug metabolism in rat plasma assessed as metabolite docetaxel formation at 4 mg/kg,iv measured after 24 hrs. The data set is classed as ADME, organism-based. The settings on record: in vivo.
A short description of data set [19]: Stability in rat hepatocyte assessed as compound remaining at 3 uM incubated upto 120 mins. It counts as ADME, cell-based. The settings on record: hepatocytes, 2 h.
Data set [20] is described as follows: Volume of distribution at steady state in rat at 8 mg/kg,iv measured upto 24 hrs. The settings on record: in vivo, read-out: Vdss. The data set is classed as ADME, organism-based.
Data set [21] in a line: Toxicity in BALB/c mouse xenografted with mouse 4T1 cells assessed as decrease in body weight at 10 mg/kg,iv administrated once per week for 4 weeks. The data set is classed as organism-based. The settings on record: in vivo, 672 h.
Data set [22] is described as follows: Tmax in male rat at 2 mg/kg,iv measured upto 24 hrs. It counts as ADME, organism-based. The following applies: in vivo.
Data set [23] has as its system 4T1. Kind of data set: Antitumor activity against mouse 4T1 cells implanted in BALB/c mouse assessed as decrease in MMP8 mRNA expression in lung at 20 mg/kg,iv administrated qd for 2 days by qRT-PCR analysis. The data set is classed as functional, organism-based. The following applies: time 2.0 day. In a few lines:
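Day 19 after 4T1 implantation, mice randomised into five groups; iv vehicle or 20 mg/kg plus ip C12-iE-DAP (50 μg/mouse) and MDP (100 μg/mouse) once daily for 2 days; killed after 48 h; lung mRNA for MMP8, MMP9, PROK2, S100A8, S100A9 and IL-1β by qPCR; mean ± SEM.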

Data set [24] can be described thus: AUC (0-infinity) in female rat at 8 mg/kg,iv measured upto 24 hrs. The data set is classed as ADME, organism-based. On the set-up: dose 8 mg/kg, time < 24 hrs, route iv. The following applies: in vivo. In outline:
as §2

A short description of data set [25]: AUC (0-t) in female rat at 2 mg/kg,iv measured upto 24 hrs. On the set-up: time < 24 hrs, dose 2 mg/kg, route iv. The following applies: in vivo. It counts as ADME, organism-based. In outline: as §2
The nature of data set [26]: MRT (0 to infinity) in male Beagle dog at 1 mg/kg,iv measured upto 24 hrs. The following applies: in vivo. The data set is classed as ADME, organism-based, Canis lupus familiaris.
The nature of data set [27]: Clearance in female Beagle dog at 2 mg/kg,iv measured upto 24 hrs. The data set is classed as ADME, organism-based, Canis lupus familiaris. The following applies: in vivo. In a few lines:
(§3)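 Beagle dogs were given a single iv infusion at 1, 2 or 4 mg/kg. Plasma parent drug and released docetaxel were followed over time. Cmax, Tmax, AUC, MRT, t1/2, CL and Vss were reported by sex and for all dogs combined.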

Data set [28] can be described thus: AUC (0-t) in Beagle dog at 4 mg/kg,iv measured upto 24 hrs. The following applies: in vivo. The data set is classed as ADME, organism-based, Canis lupus familiaris. On the set-up: dose 4 mg/kg, time < 24 hrs, route iv. In a few lines:
as §2

Data set [29] in a line: Clearance in male Beagle dog at 1 mg/kg,iv measured upto 24 hrs. The data set is classed as ADME, organism-based, Canis lupus familiaris. The settings on record: in vivo. In a few lines: as §3
Data set [30] in a line: Volume of distribution at steady state in female rat at 8 mg/kg,iv measured upto 24 hrs. It counts as ADME, organism-based. The settings on record: in vivo, read-out: Vdss.

Calls of active or inactive are those of the source. No cut-off for these calls is given here.

Take `CC(=O)O[C@@]12CO[C@@H]1C[C@H](O)[C@@]1(C)C(=O)[C@H](O)C3=C(C)[C@@H](OC(=O)[C@H](O)[C@@H](NC(=O)OC(C)(C)C)c4ccccc4)C[C@@](O)([C@@H](OC(=O)c4ccccc4)[C@H]21)C3(C)C` [DOCETAXEL ANHYDROUS]: the outcome in the data set with 4T1 [1] and in the data set on 4T1 [2] was Active. The compound also yielded a Drug uptake in [3] of 45%. Further, the result in the data set with 4T1 [4] and with 4T1 [5] was inactive.
As to `CC(=O)O[C@@]12CO[C@@H]1C[C@H](O)[C@@]1(C)C(=O)[C@H](O)C3=C(C)[C@@H](OC(=O)[C@H](OC(=O)CCC(=O)NCCCC[C@H](NC(=O)CC[C@@H](NC(=O)[C@H](C)NC(=O)/C=C/c4ccc(F)cc4Cl)C(N)=O)C(=O)O)[C@@H](NC(=O)OC(C)(C)C)c4ccccc4)C[C@@](O)([C@@H](OC(=O)c4ccccc4)[C@H]21)C3(C)C`, the IC50 with MDA-MB-468 and with MCF7 was 16.3 nM each time. For the same compound, the Activity is listed as 10.1% in the data set with 4T1 [6] and “Toxic” in data set [21]. Further, the Drug metabolism entry in [7] and in [18] was “Metabolite_Detected” in each case. For the same compound, the half-life (in general, the time in which the quantity being followed falls by half) in [8] is 10.6 min; in data set [9], 30.9 min; in data set [10], 29 min; in [16], 41.4 min. In addition, the Drug uptake in data set [11] was 1%. For the same compound, the Stability entry in data set [12], in data set [17] and in data set [19] was “Stable” in each case. The AUC(0-t) (commonly the area under the concentration-time curve up to a stated or last time point) at 24 h in data set [13] turned out to be 1590 ng·h/mL; in data set [25], 4320 ng·h/mL; in data set [28], 17200 ng·h/mL. Moreover, the maximum tolerated dose (MTD) – broadly, the largest dose that counted as tolerated – in data set [14] was 9.4 mg/kg. The “inhibition (INH)” value on Cytochrome P450 2C19 is “Not Active”. Besides, the clearance (usually the rate of elimination divided by the concentration) amounted to 4.21 mL/min/kg in data set [15], 5.04 mL/min/kg in [27] and 11.7 mL/min/kg in [29]. Moreover, the results for the Vd in data set [20] and in [30] were 0.096 L/kg and 0.095 L/kg, respectively. The Tmax (as a rule, the time at which the peak concentration occurs) in data set [22] was 4.98 min. Also, the result in the data set on 4T1 [23] was Active. For the same compound, the AUC(0-inf) (in general, total exposure, with the tail of the curve extrapolated) in [24] worked out at 39400 ng·h/mL. Moreover, the MRT inf – broadly, the average time that molecules of a dose stay in the body – in [26] is 12.1 min.
